Data reported in ChEMBL document CHEMBL2146441, “2,6-Disubstituted imidazo[2,1-b][1,3,4]thiadiazoles: search for anticancer agents” (2012).

Experiments:
Assay type in all cases: functional
MDA-MB-468 = assay: Cytotoxicity against human MDA-MB-468 cells assessed as cell growth at 10^-7 M after 48 hrs by SRB assay; conditions: MDA-MB-468, 48 h, read-out: Activity
SNB-19 = assay: Cytotoxicity against human SNB19 cells assessed as cell growth at 10^-5 M after 48 hrs by SRB assay; conditions: SNB-19, 48 h, read-out: Activity
M14 = assay: Growth inhibition of human M14 cells after 48 hrs by SRB assay; conditions: M14, 48 h
Method in brief: (§1)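 Adherent NCI-60 lines grown in RPMI 1640 with 5% FBS, seeded at 5000–40,000 cells/well, and preincubated 24 h at 37 °C, 5% CO2. Compound, stocked in DMSO, given either once at 10^-5 M or at five 10-fold dilutions for 48 h. Cells fixed with cold TCA (final 10%), stained with 0.4% SRB, and read at 515 nm. GI50 taken as 50% reduction in net protein increase versus time-zero and control plates.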

786-0 [1] = assay: Cytotoxicity against human 786-0 cells assessed as cell growth at 10^-7 M after 48 hrs by SRB assay; conditions: 786-0, 48 h, read-out: Activity
Method in brief: (§2)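 NCI-60 screen: lines kept in RPMI 1640 with 5% FBS, seeded at 5000–40,000 cells/well by doubling time, preincubated 24 h at 37 °C in 5% CO2. Time-zero plates TCA-fixed at drug addition. DMSO stocks diluted in medium, 48 h exposure. Fixation in cold TCA (final 10% adherent, 16% suspension), 0.4% SRB stain, solubilised in 10 mM Tris base, A515. Percent growth computed against control and time-zero.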

MCF7 = assay: Cytotoxicity against human MCF7 cells assessed as cell growth at 10^-4 M after 48 hrs by SRB assay; conditions: MCF7, 48 h, read-out: Activity
KM12 [2] = assay: Cytotoxicity against human KM12 cells assessed as cell growth at 10^-4 M after 48 hrs by SRB assay; conditions: KM12, 48 h, read-out: Activity
HOP-62 = assay: Cytotoxicity against human HOP62 cells assessed as cell growth at 10^-5 M after 48 hrs by SRB assay; conditions: HOP-62, 48 h, read-out: Activity
Method in brief: (§3)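 NCI-60 five-dose screen. Cells were grown in RPMI 1640 with 5% FBS and seeded at 5000–40,000 cells/well according to doubling time. They were pre-incubated 24 h at 37 °C in 5% CO₂, and time-zero (Tz) plates were TCA-fixed at drug addition. Five 10-fold dilutions of DMSO stock were applied for 48 h. Read-out was SRB staining, 515 nm absorbance, with percent growth calculated versus Tz and untreated control.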

NCI-H226 = assay: Cytotoxicity against human NCI-H226 cells assessed as cell growth at 10^-4 M after 48 hrs by SRB assay; conditions: NCI-H226, 48 h, read-out: Activity
[3] = Cytotoxicity against human NCI-ADR-RES cells assessed as cell growth at 10^-5 M after 48 hrs by SRB assay; conditions: read-out: Activity
SNB-75 = assay: Cytotoxicity against human SNB75 cells assessed as cell growth at 10^-5 M after 48 hrs by SRB assay; conditions: SNB-75, 48 h, read-out: Activity
HCT-15 = assay: Growth inhibition of human HCT15 cells after 48 hrs by SRB assay; conditions: HCT-15, 48 h; for CC50: read-out: LC50 (the source's name); method in brief: as §1
[4] = Cytotoxicity against human […] cells assessed as cell growth at 10^-6 M after 48 hrs by SRB assay; conditions: 48 h, read-out: Activity
SF-295 [5] = assay: Cytotoxicity against human SF295 cells assessed as cell growth at 10^-4 M after 48 hrs by SRB assay; conditions: SF-295, 48 h, read-out: Activity
SR = assay: Growth inhibition of human SR cells after 48 hrs by SRB assay
KM12 [6] = assay: Growth inhibition of human KM12 cells after 48 hrs by SRB assay; conditions: KM12, 48 h; method in brief: as §1
A549 = assay: Growth inhibition of human A549 cells after 48 hrs by SRB assay; conditions: A549, 48 h; for CC50: read-out: LC50 (the source's name)
Method in brief: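 Same 48 h NCI-60 five-dose SRB protocol. Adherent lines were fixed with cold TCA at 10% final; suspension lines such as CCRF-CEM were fixed with 16% final TCA. Stain was 0.4% SRB in 1% acetic acid for 10 min, solubilized in 10 mM Tris base and read at 515 nm. GI50 came from log concentration–growth curves, solving [(Ti−Tz)/(C−Tz)]×100 = 50.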

IGROV-1 = assay: Cytotoxicity against human IGROV1 cells assessed as cell growth at 10^-4 M after 48 hrs by SRB assay; conditions: IGROV-1, 48 h, read-out: Activity; method in brief: as §3
OVCAR-3 [7] = assay: Cytotoxicity against human OVCAR3 cells assessed as cell growth at 10^-6 M after 48 hrs by SRB assay; conditions: OVCAR-3, 48 h, read-out: Activity
SF-295 [8] = assay: Cytotoxicity against human SF295 cells assessed as cell growth at 10^-7 M after 48 hrs by SRB assay; conditions: SF-295, 48 h, read-out: Activity
OVCAR-8 = assay: Cytotoxicity against human OVCAR8 cells assessed as cell growth at 10^-7 M after 48 hrs by SRB assay; conditions: OVCAR-8, 48 h, read-out: Activity
OVCAR-5 = assay: Cytotoxicity against human OVCAR5 cells assessed as cell growth at 10^-8 M after 48 hrs by SRB assay; conditions: OVCAR-5, 48 h, read-out: Activity
SN12C = assay: Cytotoxicity against human SN12C cells assessed as cell growth at 10^-6 M after 48 hrs by SRB assay; conditions: read-out: Activity
[9] = Cytotoxicity against human RPMI8266 cells assessed as cell growth at 10^-4 M after 48 hrs by SRB assay; conditions: RPMI8266, 48 h, read-out: Activity
OVCAR-3 [10] = assay: Cytotoxicity against human OVCAR3 cells assessed as cell growth at 10^-8 M after 48 hrs by SRB assay; conditions: OVCAR-3, 48 h, read-out: Activity
TK-10 [11] = assay: Cytotoxicity against human TK10 cells assessed as cell growth at 10^-7 M after 48 hrs by SRB assay; conditions: TK-10, 48 h, read-out: Activity
ACHN = assay: Cytotoxicity against human ACHN cells assessed as cell growth at 10^-6 M after 48 hrs by SRB assay; conditions: read-out: Activity; method in brief: as §2
786-0 [12] = assay: Cytotoxicity against human 786-0 cells assessed as cell growth at 10^-6 M after 48 hrs by SRB assay; conditions: 786-0, 48 h, read-out: Activity; method in brief: as §2
TK-10 [13] = assay: Cytotoxicity against human TK10 cells assessed as cell growth at 10^-8 M after 48 hrs by SRB assay; conditions: TK-10, 48 h, read-out: Activity
SF-539 = assay: Cytotoxicity against human SF539 cells assessed as cell growth at 10^-8 M after 48 hrs by SRB assay; conditions: SF-539, 48 h, read-out: Activity
[14] = Growth inhibition of human […] cells after 48 hrs by SRB assay

| Compound | growth at 0.1 µM (MDA-MB-468) [%] | growth at 10 µM (SNB-19) [%] | GI50 (M14) [µM] | LC50 (concentration killing 50% of cells) (M14) [µM] | TGI (M14) [µM] | growth at 0.1 µM (786-0 [1]) [%] | growth at 100 µM (MCF7) [%] | growth at 100 µM (KM12 [2]) [%] | growth at 10 µM (HOP-62) [%] | growth at 100 µM (NCI-H226) [%] | growth at 10 µM [3] [%] | growth at 10 µM (SNB-75) [%] | GI50 (HCT-15) [µM] | TGI (HCT-15) [µM] | CC50 (HCT-15) [µM] | growth at 1 µM [4] [%] | growth at 100 µM (SF-295 [5]) [%] | GI50 (SR) [µM] | LC50 (SR) [µM] | TGI (SR) [µM] | other results |
| --- | --- | --- | --- | --- | --- | --- | --- | --- | --- | --- | --- | --- | --- | --- | --- | --- | --- | --- | --- | --- | --- |
| COc1ccc(-c2nn3cc(-c4cccc(N)c4)nc3s2)cc1 | 80 | 54 | 5.48 | 90.1 | 24.5 | 105 | -47 | -48 | 15 | -61 | 31 | -24 | 5.26 | > 100 | > 100 | 55 | -27 | 3.27 | > 100 | > 100 | Concentration killing 50% of cells (LC50) (KM12 [6]): > 100 µM; GI50 (KM12 [6]): 5.34 µM; TGI (KM12 [6]): 27.5 µM; GI50 (A549): 5.84 µM; TGI (A549): 27.5 µM; CC50 (A549): > 100 µM; growth at 100 µM (IGROV-1): -18%; growth at 1 µM (OVCAR-3 [7]): 86%; growth at 0.1 µM (SF-295 [8]): 87%; growth at 0.1 µM (OVCAR-8): 107%; growth at 0.01 µM (OVCAR-5): 103%; growth at 1 µM (SN12C): 73%; growth at 100 µM [9]: -8%; growth at 0.01 µM (OVCAR-3 [10]): 102%; growth at 0.1 µM (TK-10 [11]): 135%; growth at 1 µM (ACHN): 93%; growth at 1 µM (786-0 [12]): 104%; growth at 0.01 µM (TK-10 [13]): 125%; growth at 0.01 µM (SF-539): 101%; GI50 [14]: 2.33 µM |
| COc1ccc(-c2nn3cc(-c4ccc(O)cc4O)nc3s2)cc1 | 78 | 22 | 3.68 | > 100 | 18.1 | 99 | -7 | 2 | -33 | -19 | 15 | -66 | 5.13 | > 100 | > 100 | 69 | -13 | 2.17 | > 100 | 14 | Concentration killing 50% of cells (LC50) (KM12 [6]): > 100 µM; GI50 (KM12 [6]): 3.61 µM; TGI (KM12 [6]): > 100 µM; GI50 (A549): 2.69 µM; TGI (A549): > 100 µM; CC50 (A549): > 100 µM; growth at 100 µM (IGROV-1): -7%; growth at 1 µM (OVCAR-3 [7]): 89%; growth at 0.1 µM (SF-295 [8]): 90%; growth at 0.1 µM (OVCAR-8): 98%; growth at 0.01 µM (OVCAR-5): 92%; growth at 1 µM (SN12C): 80%; growth at 100 µM [9]: 3%; growth at 0.01 µM (OVCAR-3 [10]): 102%; growth at 0.1 µM (TK-10 [11]): 105%; growth at 1 µM (ACHN): 100%; growth at 1 µM (786-0 [12]): 90%; growth at 0.01 µM (TK-10 [13]): 92%; growth at 0.01 µM (SF-539): 105%; GI50 [14]: 1.92 µM |
